The record followed here is ChEMBL document CHEMBL4513216, “Probing the Open Global Health Chemical Diversity Library for Multistage-Active Starting Points for Next-Generation Antimalarials” (ACS Infect Dis, 2020).

The structures appear in SMILES notation.

The nature of the data set: Toxicity liver stage against HepG2, at 10uM. As to conditions: human, HepG2-A16-CD81EGFP cells; read-out: INHIBITION
Details: test concentration 10 uM, cell line HepG2-A16-CD81EGFP. It is filed as cell-based. The method in brief: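 Uninfected HepG2-A16-CD81EGFP cells, 3 × 10^3 per well, 1536-well, plated on prespotted compound at 10 μM final, parasite-free screening media added to match infected plates; puromycin 10 μM positive, DMSO 0.5% negative; run in parallel with 48 h PbLuc assay at 37 °C, 5% CO2; viability by CellTiter-Glo luminescence, normalized to controls.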
For `O=C(c1cc(CC2(NCc3ccccc3)COC2)no1)N1CCCCC1`, the cytotoxicity at 10 µM came out at 1.14%.
The result for `CCCn1cnc2c1CN(S(=O)(=O)Cc1ccccc1)[C@H](C(=O)OC)C2` reads -4.84%; that for `Cc1ccc(-c2cn3c(n2)CO[C@@H](CNCc2nccn2C)C3)cc1`, -10.6%.
In the case of `CS(=O)(=O)c1ccc2c(c1)nc1n2[C@@H](CNCc2cccnc2)COC1` it was -2.68%; in that of `CCCNc1ccc(C(=O)NCCc2ccc(Cl)cc2)cn1`, -1.05%; in that of `CN1C[C@@H]2CN(C(=O)C3CC=CC3)C[C@@H]2C1=O`, -114%.
Turning to `CC(C)C(=O)N1CCc2nc(C(=O)Nc3cccnc3)sc2CC1`, the cytotoxicity at 10 µM is 12.5%.
`O=C(C1CCOCC1)N1C[C@H](OCc2cccnc2)[C@H]2COC[C@H]21`: the cytotoxicity at 10 µM was found to be 1.99%.
Turning to `CCN1C(=O)C2(CCOCC2)c2cc(NC(=O)c3cc(C)n[nH]3)ccc21`, the cytotoxicity at 10 µM was -2.49%.
On to `CCN(CC)CC1CN(Cc2c(C)noc2C)Cc2nccn2C1` (configuration not stated), for which the cytotoxicity at 10 µM came to 2.37%.
`CC(=O)c1ccc(-n2ccc3nc(N4CCCC4)ncc3c2=O)cc1`: the cytotoxicity at 10 µM worked out at 1.45%.
For the compound `COc1ccccc1CNc1ncnc2c1NC(=O)CN2`, the cytotoxicity at 10 µM is 11.3%.
On to `Cc1ccc(C2CN(Cc3cccc4[nH]ccc34)CCO2)nc1` (configuration not stated), for which the cytotoxicity at 10 µM is -35.6%.
For `Cn1ccc(C(=O)N2CCC(Cc3cnc4[nH]ccc4c3)C2)n1` (configuration not stated), the cytotoxicity at 10 µM was -5%.
Consider `O=C(NCCc1ccncc1)c1cccc(S(=O)(=O)NC2CC2)c1`, for which the cytotoxicity at 10 µM is -151%.
In the case of `Cn1cc(NC(=O)N2CCCC2c2cccnc2)ccc1=O` (configuration not stated), the cytotoxicity at 10 µM was -3.73%.
With `O=C(Cn1cncn1)NCC1CCN(Cc2ccccc2Cl)CC1`, the cytotoxicity at 10 µM was -3.84%.
Regarding `CNC(=O)c1cccnc1NCCOc1ccccc1`, the cytotoxicity at 10 µM was -4%.
The result for `CCOc1ccnc(N2CCCN(c3nc(C4CC4)ns3)CC2)n1` reads 6.97%; that for `COCCNC1(c2ccc(Cl)cc2)CCOCC1`, 7.06%.
`Cc1cc(CNC(=O)N2CCc3ccccc32)on1`: the cytotoxicity at 10 µM was -3.57%.
On to `CC(NC(=O)c1cccc(CN2CCN(C)CC2)c1)c1ccccn1` (configuration not stated), for which the cytotoxicity at 10 µM is -13.5%.
As for `CN(Cc1cc(Br)cn1C)C(=O)c1ccsc1`, the cytotoxicity at 10 µM was -10%.
Take `O=C(CCCc1ccccn1)N1CCC(n2cccc2)CC1`: the cytotoxicity at 10 µM is 4.59%.
The result for `O=C(NCc1ccccc1CO)Nc1ccc2c(c1)CCC2` reads 3.09%.
Consider `N#CCCN(CCC#N)C(=O)c1ccc(OCC2CC2)cc1`, for which the cytotoxicity at 10 µM was -10.8%.
In the case of `NC(=O)N1CCCC(C(=O)NCc2ccccc2OC(F)(F)F)C1` (configuration not stated) it was 1.01%; in that of `CC(C)c1nccn1C1CCCN(C(=O)c2ccn(C)c(=O)c2)C1` (configuration not stated), 7.35%.
As to `CCc1cnc(N2CCN(CC(=O)Nc3c(C)n[nH]c3C)CC2)s1`, the cytotoxicity at 10 µM is -2.69%.
In the case of `CCN(CC(F)(F)F)C(=O)C1CCCN(Cc2nc(C)c(C)o2)C1` (configuration not stated), the cytotoxicity at 10 µM was -4.05%.
In the case of `Cc1cccc(Nc2c(C#N)c(=O)n(C)c(=O)n2C)c1`, the cytotoxicity at 10 µM is -7.48%.
As to `CC(C)Cc1ccc(C(=O)Cn2cnnc2[S+](C)[O-])cc1` (configuration not stated), the cytotoxicity at 10 µM is -7.08%.
Take `CS(=O)(=O)NCC1CCCN(C(=O)Nc2ccccc2N2CCCC2)C1` (configuration not stated): the cytotoxicity at 10 µM was -139%.
In the case of `CNS(=O)(=O)c1ccc(CCC(=O)NCc2cccc(OC)c2)cc1` it was -148%.
With `CSc1ccc(NC(=O)NCC2CCCO2)cc1F` (configuration not stated), the cytotoxicity at 10 µM is -7.81%.
For `COc1ccc(N(C(=O)Cc2ccc(C)nc2)C(C)C)cc1F`, the cytotoxicity at 10 µM stood at 0.854%.
The result for `COC(=O)c1cnc(/C=C/c2ccc(C(=O)O)cc2)s1` reads 2.56%; that for `O=c1c2cccnc2cnn1CC(O)c1cccc(Cl)c1` (configuration not stated), -10.2%.
Take `COc1c(C)cnc(CNC(=O)CCOCC(C)C)c1C`: the cytotoxicity at 10 µM was -4.44%.
In the case of `CC(C)Cn1ncc2cc(C(=O)N(C)CCc3ccccc3)cnc21` it was -3.42%.
`CN1CCN(c2ccc(NC(=O)c3ccccn3)c(C(F)(F)F)c2)CC1`: the cytotoxicity at 10 µM is 0.753%.
With `OCCN1CCN(CC(O)c2cc(Cl)ccc2Cl)CC1` (configuration not stated), the cytotoxicity at 10 µM is -3.03%.
Take `CNC(=O)c1cnc(/C=C/c2cc(OC)cc(OC)c2)s1`: the cytotoxicity at 10 µM is -19.6%.
Consider `Cn1cc(-c2csc(N3CCOCC3)n2)cn1`, for which the cytotoxicity at 10 µM turned out to be 0.469%.
In the case of `Cc1nc(C2(NCC(=O)NCCc3cccs3)CCCC2)no1` it was -2.18%; in that of `COc1ncccc1C(=O)NCC1Cc2ccccc2O1` (configuration not stated), -13.4%; in that of `Cc1csc2ncc(-c3ccnc(N4CCCC4)n3)c(=O)n12`, -13.2%.
For the compound `Cc1ccnc(N2CCN(C3CCS(=O)(=O)C3)CC2)n1` (configuration not stated), the cytotoxicity at 10 µM was -2.71%.
The result for `COCCC1(CO)CCCN(Cc2ccc(C#N)cc2)C1` (configuration not stated) reads -156%.
Take `CC(=O)NCCNC(=O)c1cnc2c(c1)nc(-c1ccccc1Cl)n2C`: the cytotoxicity at 10 µM was 4.99%.
In the case of `CC(CNC(=O)c1cc(Cn2cnc3ccccc32)[nH]n1)N1CCCC1` (configuration not stated) it was -4.62%; in that of `Cc1ccc2[nH]c(CN(C)c3cc(CN)nc(C)n3)nc2c1`, 1.69%.
In the case of `Cc1nc(C(C)C)sc1C(=O)NCCSc1ccccn1`, the cytotoxicity at 10 µM amounted to 3.76%.
As for `COc1ccccc1[C@@H]1CN(Cc2csc(C(C)=O)c2)C[C@H]1C(=O)O`, the cytotoxicity at 10 µM was -4.75%.
In the case of `CC1(CNS(=O)(=O)c2cccc(C(=O)N3CCSCC3)c2)COC1`, the cytotoxicity at 10 µM was -6.69%.
Turning to `O=C(O)[C@H]1C[C@H](C(=O)NCc2ccncc2)CN(CCC(F)(F)F)C1`, the cytotoxicity at 10 µM was -142%.
Turning to `O=C1CCCN1CCc1noc(-c2ccc(Cl)cc2)n1`, the cytotoxicity at 10 µM is 7.9%.
In the case of `CCc1ccc(CN2C[C@@H](C(=O)O)[C@H](c3ccccc3OC)C2)o1`, the cytotoxicity at 10 µM is -13.9%.
For the compound `O=C(CCc1cc(O)no1)N1CCCC(COc2ccccc2F)C1` (configuration not stated), the cytotoxicity at 10 µM came to 0.296%.
The result for `O=C1NCCCC[C@@H]1Nc1ccc(-c2nc(C3CC3)no2)cn1` reads 2.87%.
Take `CN(C)CCNC(=O)c1ccc(OC2CCN(C(=O)CO)CC2)c(Cl)c1`: the cytotoxicity at 10 µM was -2.43%.
Turning to `O=C1OCCN1Cc1nc(C2(c3ccc(F)cc3)CCOC2)no1` (configuration not stated), the cytotoxicity at 10 µM is -5.22%.
`Cn1ccnc1-c1ccc(NCc2cn3c(n2)SCC3)nn1`: the cytotoxicity at 10 µM was -0.641%.
In the case of `CCN(CC)C(CNCc1ccc(OC)c(F)c1)c1ccco1` (configuration not stated) it was 15.2%; in that of `NC(=O)N1CCCC(C(=O)NCc2noc(Cc3ccccc3)n2)C1` (configuration not stated), 2.4%; in that of `O=C(N1CCOCC1)N1CCCC1c1nc(-c2ccccn2)no1` (configuration not stated), 10.7%.
In the case of `CCc1ccccc1OC1CN(C(=O)CN(C)Cc2cccnc2)C1` it was 1.61%; in that of `C=C(C)COc1ccccc1NC(=O)N1CCOCC1CO` (configuration not stated), -4.1%.
The result for `CCC(NC(=O)c1cnc(N(C)C)nc1C)c1ccc(S(C)(=O)=O)cc1` (configuration not stated) reads -3.5%.
`CC[C@@]1(O)CCN(C(=O)c2ccc(-c3cccc(F)c3)cc2)C[C@H]1O`: the cytotoxicity at 10 µM is -5.68%.
Regarding `CCNC(=O)[C@@H]1C[C@H](NC(=O)c2ccccc2C#N)CN1CCCSC`, the cytotoxicity at 10 µM is -12.7%.
For the compound `O=C(c1cc(COc2ccc3c(c2)OCO3)[nH]n1)N1CC=CC1CO` (configuration not stated), the cytotoxicity at 10 µM was -6.49%.
The result for `CC(NC(=O)NCc1ccccn1)c1ccc2c(c1)CCC(=O)N2` (configuration not stated) reads 7.47%; that for `CCc1ccc(C(=O)NCCNc2ncccn2)cc1`, 0.364%; that for `COc1ccccc1C(C)N(C)Cc1nc2c(cnn2C)c(=O)[nH]1` (configuration not stated), -9.1%.
In the case of `O=C(CN1CC(n2cccn2)C1)NCCC1=CCCCC1` it was -8.25%; in that of `Cc1ccc(N2CCCN(C(=O)C3CCCO3)CC2)nn1` (configuration not stated), -11.1%.
For the compound `O=C(Nc1ccccc1F)C1=NN(c2ccccc2)C(=O)CN1`, the cytotoxicity at 10 µM was -13.2%.
Take `O=C(CN1CCCCC1Cn1cncn1)NCCc1ccsc1` (configuration not stated): the cytotoxicity at 10 µM is -6.19%.
In the case of `Cc1cnn(CC(C)NCc2ccc(OCc3noc(C)n3)cc2)c1` (configuration not stated) it was 1.16%; in that of `O=C(c1cn(-c2ccc(F)cc2)nn1)N1CCCC(n2cccn2)C1` (configuration not stated), -3.56%; in that of `Cc1cnn(CC2CCCN2C(=O)c2csc(-c3nnc[nH]3)n2)c1` (configuration not stated), -2.94%.
Regarding `Cc1csc(CNC(=O)NCc2ccc3c(c2)OCCO3)n1`, the cytotoxicity at 10 µM was -5.52%.
Turning to `Cc1cccc(CS(=O)(=O)CC(=O)N(C)Cc2ccccc2F)c1`, the cytotoxicity at 10 µM is -2.71%.
As for `COCc1nn(C)c2c1CN(Cc1cnn(C)c1)CC2`, the cytotoxicity at 10 µM turned out to be 1.64%.
In the case of `Cn1ccnc1CN1CCc2ncnc(N3CCCC3)c2CC1`, the cytotoxicity at 10 µM is -142%.
Consider `COCc1nn(C(C)C)c2c1CCN(Cc1ccoc1)C2`, for which the cytotoxicity at 10 µM is 3.33%.
In the case of `COc1ccc2c(c1)C1(CCN(Cc3cnn(C)c3)CC1)N(C)CC2` it was -136%; in that of `c1csc(CN2CCC3(CCCN(c4nncs4)C3)C2)n1` (configuration not stated), -144%; in that of `Cc1ccc2c(n1)N(CCn1cccn1)CCN(C1CCOCC1)C2`, -2.83%.
For `CCN(C)c1ncnc2c1CCN(C(=O)NCc1cccnc1)CC2`, the cytotoxicity at 10 µM is -126%.
On to `Cn1cccc1C(=O)N1CCCCC12CC(=O)N(c1cccnc1)C2` (configuration not stated), for which the cytotoxicity at 10 µM is -1.91%.
For `CN1CCN(C(=O)c2ncn3c2CN(C)S(=O)(=O)c2ccccc2-3)CC1`, the cytotoxicity at 10 µM is -153%.
`CCN1CC2(CNCCN(C(=O)Nc3ccccc3)C2)CC1=O` (configuration not stated): the cytotoxicity at 10 µM worked out at 0.346%.
In the case of `Cc1noc(C)c1CN1C(=O)[C@@H]2CC[C@H]1CN(Cc1cccc(O)c1)C2` it was 4.42%.
`COc1ccc(Cl)cc1CN(C)CC(=O)Nc1ccnn1C(C)C1CC1` (configuration not stated): the cytotoxicity at 10 µM was 4.85%.
In the case of `CCNc1nc2cn(-c3cccc(OC)c3)c(=O)c-2c[nH]1`, the cytotoxicity at 10 µM is 8.65%.
